Laboratory results: publication PMC7480958 (ACS chemical biology, 2020)

Columns and labels:
proteinase K = proteinase K (Parengyodontium album, UniProt P06873); assay: Protease activity assay, proteinase K; format: biochemical, Engyodontium album
human chymotrypsin = human chymotrypsin (Homo sapiens, UniProt P17538); assay: Protease activity assay, chymotrypsin; format: biochemical; settings: isoleucine in 1 versus valine in 2 and 3
bovine trypsin = assay: Protease activity assay, trypsin; format: biochemical; settings: incubated with up to 20 μM
Outline: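 Bovine trypsin in DPBS pH 7.4 with 0.01% Tween-20 and 2 mM DTT was preincubated for 30 min at 22°C with an equal volume of 3-fold serial dilutions of the test compound (DMSO stock; final 20 μM to 339 pM). The mix was added to z-Leu-Arg-Arg-AMC (final 100 μM; enzyme 10 nM). AMC fluorescence (360/460 nm) was read every 3 min at 22°C, and the rate (RFU/s) was taken over 30 min.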

[1] = tested on: H-460 lung cancer cell line; assay: H-460 lung cancer cell cytotoxicity assay; format: cell-based; settings: read-out: Cytotoxic activity IC50

Chain of proteinase K (P06873 106-384): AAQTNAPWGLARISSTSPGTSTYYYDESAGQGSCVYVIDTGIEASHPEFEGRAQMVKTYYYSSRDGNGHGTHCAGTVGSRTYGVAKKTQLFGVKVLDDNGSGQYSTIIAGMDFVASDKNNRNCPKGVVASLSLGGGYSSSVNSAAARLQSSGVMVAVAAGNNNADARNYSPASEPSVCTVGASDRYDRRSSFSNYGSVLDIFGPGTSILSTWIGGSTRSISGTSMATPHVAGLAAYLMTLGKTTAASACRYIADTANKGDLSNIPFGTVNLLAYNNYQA
Chain of human chymotrypsin (P17538 19-263): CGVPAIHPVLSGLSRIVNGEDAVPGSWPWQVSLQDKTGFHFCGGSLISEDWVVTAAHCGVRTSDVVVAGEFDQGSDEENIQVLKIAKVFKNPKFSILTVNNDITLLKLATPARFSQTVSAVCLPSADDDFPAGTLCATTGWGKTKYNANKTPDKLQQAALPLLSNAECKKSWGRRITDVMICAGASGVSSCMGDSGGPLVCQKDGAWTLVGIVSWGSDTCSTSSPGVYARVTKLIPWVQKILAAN

Structure (SMILES) | IC50 (proteinase K) [nM] | Fold reduction in potency for chymotrypsin (human chymotrypsin) [fold] | Inhibition of bovine trypsin (bovine trypsin) | IC50 [1] [nM]
C/C=C1\NC(=O)[C@@H](NC(=O)[C@H](CCC(N)=O)NC(=O)CCCCC)[C@@H](C)OC(=O)[C@H](C(C)C)NC(=O)[C@H](Cc2ccc(O)cc2)N(C)C(=O)[C@H](Cc2ccccc2)N2C(=O)[C@H](CC[C@H]2O)NC1=O [Lyngbyastatin 7, lyngbyastatin 7] | 1570 |  |  | 
C/C=C1\NC(=O)[C@@H](NC(=O)[C@@H](NC(=O)[C@H](C)NC(=O)C/C(C)=C/Cl)[C@@H](C)CC)[C@@H](C)OC(=O)[C@H](C(C)C)NC(=O)[C@H](Cc2ccc(O)cc2)N(C)C(=O)[C@H](Cc2ccccc2)N2C(=O)[C@H](CC[C@H]2O)NC1=O [Tutuilamide A (1), tutuilamide A] |  | 2 | no inhibition | 530 ± 40
C/C=C1\NC(=O)[C@@H](NC(=O)[C@@H](NC(=O)[C@H](C)NC(=O)C/C(C)=C/Cl)C(C)C)[C@@H](C)OC(=O)[C@H](C(C)C)NC(=O)[C@H](Cc2ccc(O)cc2)N(C)C(=O)[C@H](Cc2ccccc2)N2C(=O)[C@H](CC[C@H]2O)NC1=O [Tutuilamide B (2), tutuilamide B] |  |  | no inhibition | 1270 ± 210
C/C=C1\NC(=O)[C@@H](NC(=O)[C@@H](NC(=O)C/C(=C/Cl)CC)C(C)C)[C@@H](C)OC(=O)[C@H](C(C)C)NC(=O)[C@H](Cc2ccc(O)cc2)N(C)C(=O)[C@H](Cc2ccccc2)N2C(=O)[C@H](CC[C@H]2O)NC1=O [Tutuilamide C (3), tutuilamide C] |  |  | no inhibition | 4780 ± 450
